TAAR1 antag = human TAAR1 antagonists, primary screen, Fluo-8 calcium fluorescence, CHO RD-HGA16 cells. inhibition, % at 3 µM. antagonist. AID 624466, 2012. Trace amine-associated receptor 1 (Homo sapiens), Q96RJ0. 360,000 tested, 1.5% active;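 active = inhibition above a per-plate cutoff, the mean inhibition of test compounds on that plate plus 3 SD, cut at about 49% in these data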
Target sequence (Q96RJ0 whole entry, looked up): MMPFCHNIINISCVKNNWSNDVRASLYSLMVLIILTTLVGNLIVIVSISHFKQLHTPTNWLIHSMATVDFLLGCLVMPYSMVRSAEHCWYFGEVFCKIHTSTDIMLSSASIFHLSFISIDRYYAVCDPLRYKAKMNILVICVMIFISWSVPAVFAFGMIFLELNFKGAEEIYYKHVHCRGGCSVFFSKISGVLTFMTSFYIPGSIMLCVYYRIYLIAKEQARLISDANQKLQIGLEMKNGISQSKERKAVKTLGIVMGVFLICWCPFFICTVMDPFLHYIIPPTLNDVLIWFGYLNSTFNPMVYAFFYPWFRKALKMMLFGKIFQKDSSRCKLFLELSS
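System: RD-HGA16 CHO cells with stable hTAAR1 and Gα16 | Probe or stimulus: EC80 β-phenethylamine stimulus | Dosing: 3 µM, single point | Times: Dye loading 75 min at 37 °C, then 30 min room temperature | Measured by: Fluo-8 calcium-sensitive fluorescence | Read-out basis: % inhibition of agonist calcium response | Replicates: n of 1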
CRFR2-BP ag = agonists of CRF-BP/CRF-R2 complex, primary screen, cell-based, HEK293, calcium dye fluorescence, uHTS | CRF-binding protein / CRF receptor 2 complex (human) | calcium dye fluorescence (FLIPR); percent of saturating CRF peptide response | activation, % at 13.2 µM | 350,000 tested, 0.46% active;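 active = activation of at least 50%, plus an integration ratio under a set limit after plate pattern correction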
TMEM16A inh = TMEM16A chloride channel inhibitors, primary screen, cell-based, HTS | 310,000 tested, 1.2% active | HEK293 TMEM16A/YFP iodide influx fluorescence, ionomycin | normalized B-score (activity score, 25-100; higher = stronger inhibition) at 10 µM;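 active = ratio plate-corrected score three or more library SD toward inhibition, starting fluorescence score within five deviations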;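 also: score derived from kinetic fluorescence span divided by baseline fluorescence per well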
TMEM16A act = TMEM16A chloride channel activators or potentiators, primary screen, cell-based, HTS; Anoctamin-1 (Mus musculus), Q8BHY3; HEK293 TMEM16A/YFP-H148Q/I152L, iodide quench fluorescence; stronger effect = lower value; B-score at 10 µM; 340,000 tested, 0.3% active;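 active = fluorescence-ratio B-score plate-corrected deviation score at least 3 library SD below zero, with starting fluorescence score within 5 deviations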;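 also: channel opened by trigger with iodide after compound preincubation; score built on the fluorescence ratio of max minus min over baseline; more negative score means more quench and so TMEM16A activation or potentiation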
CRFR2-BP antag = antagonists of CRF-BP/CRF-R2 complex, primary screen, cell-based, HEK293, calcium dye fluorescence, uHTS; CRF-induced calcium fluorescence; 350,000 tested, 0.59% active; inhibition, % at 11.8 µM;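 active = inhibition of the ligand-induced calcium signal above about 50% at the single tested concentration, limit read from the data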
TAAR1 agonist = human TAAR1 agonists, primary screen, Fluo-8 calcium fluorescence, CHO RD-HGA16 cells. vehicle wells 0%, saturating PEA agonist 100%. Trace amine-associated receptor 1 (Homo sapiens), Q96RJ0. activation, % at 3 µM. 360,000 tested, 0.99% active;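 active = activation above the mean activation of all test compounds in the run plus 3 SD, cut at about 38% in these data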
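System: CHO-derived RD-HGA16 cells with stable Gα16 and human TAAR1 / Times: 17-24 h plating, Fluo-8 75 min 37 °C, 30 min RT / Technique: calcium-sensitive Fluo-8 signal, excitation 470-495, emission 515-575 nm / Measure: % activation relative to PEA EC100 response / Benchmarks: DMSO and PEA EC100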
Each line names hits and unclear results; the compound was inactive in the other large screens. Only some compounds are listed: those with a hit (about 3.9% of all), similar ones and a draw of the others.

CC(=O)n1cc([C@@H]2C=C(C(=O)NCc3ccccc3)O[C@H](OCc3ccc(CO)cc3)C2)c2ccccc21	TAAR1 antag 62
CCNC(=S)N/N=C/c1ccc(OCC(=O)Nc2ccc(OC)cc2)c(OC)c1	TAAR1 antag 51.1
O=C(Cn1c(=O)cnc2ccccc21)Nc1ccccc1N1CCOCC1	none
C[C@@H]1CN([C@@H](C)CO)C(=O)Cc2cc(NC(=O)Nc3ccc(F)cc3)ccc2O[C@@H]1CN(C)Cc1ccc(Cl)c(Cl)c1	none (no result: TMEM16A inh)
COc1ccc(OC)c2c1sc(=NC(=O)C1COc3ccccc3O1)n2C (stereo not given)	CRFR2-BP antag 82
COC(=O)C1=NN(C(=O)c2ccc(Cl)cc2)C(O)(c2ccccc2)C1 (stereo not given)	CRFR2-BP ag 72
Cc1c(CC(Cl)(Cl)Cl)c2c(n1O)CC(C)(C)CC2=O	CRFR2-BP ag 55.0, CRFR2-BP antag 74.3
Cc1c(Cl)ccc2c(C(O)CBr)cc(-c3ccccc3)nc12 (stereo not given)	none (no result: TMEM16A inh)
O=C(C1=NN(c2ccccc2)C2C(=O)N(c3cccc(Cl)c3)C(=O)C12)c1ccccc1 (stereo not given)	CRFR2-BP ag 115.7
CSc1ccc(CN(C)C(=O)c2cccc(S(=O)(=O)NCc3ccccc3)c2)cc1	TMEM16A inh 100
COc1ccc(CNC(=O)C2(CC3CC(c4ccccc4)=NO3)CCNCC2)cc1 (stereo not given)	none
CCOc1ccccc1NC(=O)CN1CCc2ccccc2C1	none
Cc1cccc(N2CCN(C(=O)C3CC(=O)N(c4ccc5c(c4)OCCO5)C3)CC2C)c1 (stereo not given)	TAAR1 antag 55.1 (no result: TMEM16A inh)
CCN1/C(=C\c2ccc3cc(C)ccc3[n+]2CC)Sc2cc(C)c(C)cc21	CRFR2-BP ag 114 (no result: TMEM16A inh)
Cc1ccc(SCC(=O)N2CCN(c3ccccn3)CC2)cc1	none
CCCCCCCCCSc1n[nH]c(N)n1	CRFR2-BP antag 68.9
COc1ncccc1-c1nnn(-c2ccc(F)cc2)n1	none
Cc1ccc(NS(=O)(=O)c2ccc(C(=O)Nc3nncs3)cc2)cc1	CRFR2-BP antag 110 (no result: TMEM16A inh)
CCOC(=O)Cc1csc(NC(=O)COc2ccc(N(C)S(=O)(=O)c3cccs3)cc2)n1	TMEM16A inh 100
Cc1cccc2c1cnn2C(=O)CCC(=O)NCc1ccc(F)cc1	none
COc1cccc(CNS(=O)(=O)c2ccc3c(c2)N(C(C)=O)CCO3)c1	none
CN1CCC[C@@H]1CCNC(=O)c1cccc2c1C(=O)c1ccc(N3CCCC3)cc1S2(=O)=O	none (no result: TMEM16A inh)
CCN(CC)CCCCCOc1ccccc1OC	TMEM16A inh 25
Cc1ccc(N2CCN(S(=O)(=O)c3ccc(F)c(C)c3)CC2)c(C)c1	TMEM16A act -11
CC1(C(=O)NS(=O)(=O)C2CC2)CCN(C(=O)c2cc3ccccc3s2)C1 (stereo not given)	none (no result: CRFR2-BP ag, TMEM16A inh, TMEM16A act, CRFR2-BP antag)
COc1ccccc1NC(=O)N1CCc2[nH]c3ccc(F)cc3c2C1	TAAR1 agonist 43
CCCSc1nnc(NC(=O)Nc2ccccc2)s1	TAAR1 agonist 39.7
CCOc1ccc(-c2cc(N3C(=O)Nc4ccccc4N3O)n[nH]2)cc1	none
N#Cc1c(-c2ccc(Cl)cc2)n(O)c2ccccc12	CRFR2-BP ag 56.9, CRFR2-BP antag 62.8 (no result: TAAR1 antag, TMEM16A inh, TAAR1 agonist)
O=C(NCC1CC1)c1cc2c(c(-c3cccc(-c4ccccc4F)c3)n1)[C@@H](CCO)N(C(=O)CC1CC1)C2	none (no result: CRFR2-BP ag, TMEM16A inh, TMEM16A act, CRFR2-BP antag)
CCCCNC(=O)c1ccc(NC(=O)CC2SC(N3CCCC3)=NC2=O)cc1 (stereo not given)	TMEM16A act -26 (no result: TMEM16A inh)
COc1ccccc1NC(=O)CC(=O)Nc1ccccc1OC	none
CCOc1ccccc1CN1CCNC(=O)C1CC(=O)N(C)CCc1cnn(C)c1 (stereo not given)	none
C[C@@H]1COc2cccc(NC3CC3)c2S(=O)(=O)N1	none (no result: CRFR2-BP ag, TMEM16A inh, TMEM16A act, CRFR2-BP antag)

Screening results deposited in PubChem by several laboratories.
